The list is not random: actives were taken first. Their share in the collection is about 4.1%.
T cruzi inh = inhibitors of intracellular T. cruzi growth, primary screen, luminescence, NIH3T3 host cells; T. cruzi beta-gal in NIH3T3, 90 h; 300,000 compounds, 1.4% hits; inhibition, % (concentration not given with the values);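 active = mean inhibition across valid replicates above about 55%, limit read from the data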;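 also: signal also drops with host cell toxicity which is not excluded here; higher percent means less beta-gal luminescence so fewer parasites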
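Assay system: NIH/3T3 host cells with β-galactosidase reporter T. cruzi; input: 5,000 host fibroblasts per well; compound: single 50 nL compound addition per well in DMSO; timing: ≥90 h infection period, 3 h prior cell attachment; measured by: GalScreen β-gal luminescence, detergent lysis, 60 min; evaluation: percent inhibition of parasite-derived β-gal signal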
MEKK2mut PB1 HTS = MEK5 binding signal on mutant MEKK2 PB1, primary screen, biochemical, multiplex bead flow cytometry, Alexa488-MEK5. Alexa488-MEK5 binding to MEKK2 mutant. percent response, % at 10 µM. 290,000 compounds, 0.35% hits. AID 1530, 2009; in the data active = percent response above about 24%, passing the limit was not always enough
MEKK2 WT-MEK5 = modulators of MEK5 binding to wildtype MEKK2, primary screen, biochemical, multiplex bead flow cytometry, Alexa488-MEK5 | binding response (% of control), % at 10 µM | Alexa488-MEK5 binding to MEKK2 WT; actives lie on both sides | 290,000 compounds, 1.1% hits; in the data active = binding response below about 67% or above about 130%
FID counter = compounds displacing fluorescent DNA intercalator, primary screen, artefact control for HCV NS3 helicase inhibitor project, biochemical, FID fluorescence; DNA fluorescent intercalator displacement; inhibition, % at 7.9 µM; 290,000 compounds, 0.17% hits; in the data active = inhibition above about 37%;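 also: higher means more ethidium bromide displaced from hairpin DNA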
MEKK3 PB1 HTS = modulators of MEKK3-MEK5 PB1 binding, primary screen, biochemical, wildtype MEKK3, multiplex bead flow cytometry, Alexa488-MEK5; Mitogen-activated protein kinase kinase kinase 3 (Homo sapiens), Q99759; bead-based flow cytometry, Alexa488-MEK5 binding to MEKK3; actives lie on both sides; 0 = blocked by unlabeled MEK5, 100 = vehicle; binding response (% of control), % at 10 µM; 290,000 compounds, 1.4% hits;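 active = binding response more than 3 SD above or below the average of its plate-row segment, actives on both sides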;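 also: Alexa488 bead fluorescence after subtracting the streptavidin-only scavenger bead signal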
Target sequence (Q99759 whole entry, looked up): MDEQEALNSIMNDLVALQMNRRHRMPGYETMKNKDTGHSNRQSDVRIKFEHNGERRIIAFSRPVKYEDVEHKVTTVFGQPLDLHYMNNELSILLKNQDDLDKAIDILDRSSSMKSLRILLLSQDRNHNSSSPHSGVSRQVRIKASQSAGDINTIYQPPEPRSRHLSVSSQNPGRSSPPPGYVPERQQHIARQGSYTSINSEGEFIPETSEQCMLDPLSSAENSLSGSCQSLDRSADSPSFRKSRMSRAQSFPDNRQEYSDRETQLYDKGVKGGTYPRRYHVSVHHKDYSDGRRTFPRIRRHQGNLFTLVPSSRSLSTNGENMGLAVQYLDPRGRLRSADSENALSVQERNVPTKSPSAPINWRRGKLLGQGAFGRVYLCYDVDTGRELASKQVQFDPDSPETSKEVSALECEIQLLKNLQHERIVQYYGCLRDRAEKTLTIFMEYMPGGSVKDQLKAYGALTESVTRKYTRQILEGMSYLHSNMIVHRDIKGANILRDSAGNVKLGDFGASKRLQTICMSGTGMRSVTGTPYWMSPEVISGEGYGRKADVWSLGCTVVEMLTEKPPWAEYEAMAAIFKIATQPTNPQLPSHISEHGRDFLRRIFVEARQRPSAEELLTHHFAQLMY
NS3 helicase inh = inhibitors of HCV NS3 helicase, primary screen, biochemical, Cy5 molecular beacon fluorescence; Hepatitis C virus NS3 helicase; NS3 helicase DNA unwinding; inhibition, % at 10.9 µM; 290,000 compounds, 0.56% hits; AID 1800, 2009;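 active = inhibition above the mean of all tested compounds plus 3 SD, set per campaign, cut at about 35% in these data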
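Control set: DMSO versus 110 µM thioflavine S; Material: NS3 helicase fragment of HCV; Measured by: Cy5 fluorescence at 0 and 60 min, beacon hairpin quenching; Read-out basis: percent inhibition from t60/t0 fluorescence ratio; Times: reaction time 60 min, 25 °C; Repeats: single replicate; Compound dosing: single dose, 10.9 µM nominal final, DMSO 0.8% final.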
MEKK2wt confirm = modulators of MEK5 binding to wildtype MEKK2, confirmation, biochemical, single concentration, multiplex bead flow cytometry | Alexa488-MEK5 binding to MEKK2 WT; actives lie on both sides | 5,900 compounds, 2.4% hits | binding response (% of control), % at 10 µM | AID 1892, 2009 | shares compounds with MEKK3 PB1 HTS; in the data active = binding response below about 16% or above about 210%; inactive = in between
MEKK2mut confirm = mutant MEKK2 PB1-MEK5 binding signal retest – biochemical, single concentration, multiplex bead flow cytometry, confirmation; shares compounds with MEKK3 PB1 HTS; Alexa488-MEK5 binding to MEKK2 mutant; percent response, % at 10 µM; 5,900 compounds, 2% hits; in the data active = percent response mostly above about 71%, no sharp cut-off; inactive = mostly below about 38%;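 also: higher means compound restores mutant binding toward wildtype level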
MEKK3-MEK5 inh = MEKK3 wild-type PB1 binding to MEK5, inhibitors, confirmation, biochemical, bead multiplex flow cytometry, single concentration, wildtype | shares compounds with MEKK3 PB1 HTS | 5,900 compounds, 1.8% hits | binding response (% of control), % at 10 µM | Alexa488-MEK5 binding to MEKK3; hits give low values;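 active = binding response below 72% of control, or above a set upper limit, though filed actives all read lower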;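 also: lower values mean stronger disruption of MEK5 binding to MEKK3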
Large screens that a line does not name were inactive (follow-up assays come after a bar, where shown); [ ] = another dose, or the depositor's remark.

CNCc1ccccc1Sc1cccc2ccccc12	MEKK3 PB1 HTS 154 | MEKK2wt confirm inactive | MEKK2mut confirm inactive | MEKK3-MEK5 inh inactive
Cc1ccc2cc(C)c3nnc(SCC(=O)c4cccs4)n3c2c1C	none
CC(C)(C)OC(=O)N1CCC(c2cc(=O)n3[nH]cc(C(=O)Nc4ccc(F)c(Cl)c4)c3n2)CC1	MEKK3 PB1 HTS 129 | MEKK2wt confirm inactive | MEKK2mut confirm inactive | MEKK3-MEK5 inh inactive
O=C(CNC(=O)c1ccc(Br)o1)OCC(=O)c1cccc([N+](=O)[O-])c1	none
CCN(CC)Cc1c(O)ccc2c(=O)c(-c3ccccc3OC)coc12	none
CCN(CC)CCOC(=O)c1ccc(N/C=C(/C#N)c2nc(-c3ccc4c(c3)OCO4)cs2)cc1	MEKK2 WT-MEK5 58[inhibitor], MEKK3 PB1 HTS 22[inhibitor] | MEKK2wt confirm inactive | MEKK2mut confirm inactive | MEKK3-MEK5 inh 39
O=C(c1ccc(-n2cccc2)cc1)N1CCN(Cc2ccccc2)CC1	none
COc1ccccc1CN1CCCC(CN(CCN(C)C)C(=O)C2CCCC2)C1 (stereo unspecified)	MEKK2mut PB1 HTS 34, MEKK2 WT-MEK5 135 | MEKK2wt confirm inactive | MEKK2mut confirm inactive | MEKK3-MEK5 inh inactive
COC(=O)N/N=C/c1cc(C)n(-c2ccccc2)c1C	MEKK2 WT-MEK5 1.0[inhibitor], MEKK3 PB1 HTS 1.0[inhibitor] | MEKK2wt confirm inactive | MEKK2mut confirm inactive | MEKK3-MEK5 inh inactive
COc1cc2[nH]c(=O)n(CCCC(=O)N3CC=C(c4ccccc4)CC3)c(=O)c2cc1OC	MEKK3 PB1 HTS 127 | MEKK2wt confirm inactive | MEKK2mut confirm inactive | MEKK3-MEK5 inh inactive
Cc1ccc(S(=O)(=O)N2CC=C(c3ccc(F)cc3)CC2)cc1	MEKK3 PB1 HTS 140 | MEKK2wt confirm inactive | MEKK2mut confirm inactive | MEKK3-MEK5 inh inactive
C=CCNC(=O)c1ccc(-n2cccc2)cc1	MEKK3 PB1 HTS 138.0 | MEKK2wt confirm inactive | MEKK2mut confirm inactive | MEKK3-MEK5 inh inactive
Cc1cc(C2=NNC(=NCCc3ccccc3)SC2)c(C)n1CC1CCCO1 (stereo unspecified)	MEKK2 WT-MEK5 150.0 | MEKK2wt confirm inactive | MEKK2mut confirm inactive | MEKK3-MEK5 inh inactive
CCCCn1c(-c2cccs2)nc2oc3ccccc3c(=O)c2c1=O	MEKK3 PB1 HTS 129.0 | MEKK2wt confirm inactive | MEKK2mut confirm inactive | MEKK3-MEK5 inh inactive
O=C(c1ccccc1)c1c2c(cc3sc4ccccc4[n+]13)-c1cccc3cccc-2c13	MEKK2 WT-MEK5 60[inhibitor], FID counter 53 (no result: T cruzi inh) | MEKK2wt confirm inactive | MEKK2mut confirm inactive | MEKK3-MEK5 inh inactive
CC(C)c1ccc(NC(=S)N(C)CCc2ccccn2)cc1	none
CCN(CC)C(=O)Cn1cnc2sc(C(=O)NCCCN3CCOCC3)c(C)c2c1=O	none
N=C1/C(=C\c2ccc(SCc3ccccc3)o2)C(=O)N=C2SC(CC(=O)N3CCOCC3)=NN12	MEKK3 PB1 HTS 48[inhibitor] | MEKK2wt confirm inactive | MEKK2mut confirm inactive | MEKK3-MEK5 inh inactive
COc1ccc(CNC(=O)C2CCN(S(=O)(=O)c3ccc4c(c3)CC(C)N4C(=O)C3CC3)CC2)cc1 (stereo unspecified)	none
COc1ccc(C(=O)NNC(=O)c2ccc(C(C)(C)C)cc2)cc1	MEKK2 WT-MEK5 2.0[inhibitor], MEKK3 PB1 HTS 1.0[inhibitor] | MEKK2wt confirm inactive | MEKK2mut confirm inactive | MEKK3-MEK5 inh inactive
O=C(CCN1C(=O)/C(=C/c2ccccc2F)SC1=S)NC1C=CS(=O)(=O)C1 (stereo unspecified)	none
CCN1C(=O)N(CC)C2C1N(CO)C(=O)N2CO (stereo unspecified)	MEKK3 PB1 HTS 129.0 | MEKK2wt confirm inactive | MEKK2mut confirm inactive | MEKK3-MEK5 inh inactive
Cc1cccc(NC(=O)N2CCCC(CNC(=O)c3ccccc3Cl)C2)c1C (stereo unspecified)	none
COc1ccc(CNC(=O)CSCc2ccccc2Cl)cc1	MEKK3 PB1 HTS 128 | MEKK2wt confirm inactive | MEKK2mut confirm inactive | MEKK3-MEK5 inh inactive
CC(=O)c1sc(NC(=O)C(C)C)nc1C	none
Cc1cccc2sc(N(CCCN(C)C)C(=O)c3ccc4ncsc4c3)nc12	none
CCOc1ccccc1NC(=O)C(OC(=O)c1ccccc1)c1ccccc1 (stereo unspecified)	MEKK3 PB1 HTS 130 | MEKK2wt confirm inactive | MEKK2mut confirm inactive | MEKK3-MEK5 inh inactive
CN1CCC(=O)N([C@H](COc2ccccc2)Cc2ccccc2)CC1	none
COc1ccccc1CN1CCCC(C(=O)N(C)Cc2ccccc2)C1 (stereo unspecified)	none
CN1CCN(c2ccc(Cl)cc2NC(=O)c2ccc(S(=O)(=O)N(C)C)cc2)CC1	MEKK2 WT-MEK5 136 | MEKK2wt confirm inactive | MEKK2mut confirm inactive | MEKK3-MEK5 inh inactive
CCN(CC)c1ccc(-n2c(O)c(C=C3N=c4ccccc4=N3)sc2=S)cc1	MEKK3 PB1 HTS 153.0 | MEKK2wt confirm inactive | MEKK2mut confirm inactive | MEKK3-MEK5 inh inactive
CC(=O)CCCC(NS(=O)(=O)CCC(Cl)(Cl)Cl)c1ccccc1 (stereo unspecified)	none
COC(=O)c1ccc(CSc2nc3ccccc3c(=O)n2-c2ccccc2)o1	none
CC1CC2(NC(=O)NC2=O)C(C)CN1C (stereo unspecified)	none
Cc1ccsc1C(=O)C1CCCN(Cc2cn(C)nc2-c2ccccc2)C1 (stereo unspecified)	none
COc1cc2c(C(=O)NCCN(C)C)cn(CC(C)C)c(=O)c2cc1OC	none

Screening results (PubChem BioAssay)
